Measurements pooled from the literature.
Compare with care: the assays were run in different laboratories. Values after ≈ are worked out from the molar mass of the structure shown.
Organism: Bacillus subtilis

O=C(O)c1ccc(-n2cc(/C=N/Nc3cc(F)ccc3F)c(-c3cccc(F)c3)n2)cc1 — MIC (microbial growth; ATCC6623): 6.25 µg/mL (≈ 14.3 µM)
O=C(O)CN1C(=O)/C(=C/c2c3ccccc3c(-c3ccc(N(c4ccccc4)c4ccccc4)cc3)c3ccccc23)SC1=S — MBC (microbial killing; broth dilution; ATCC6633): > 1000 µg/mL
N#CC(=Cc1ccc(Cl)cc1)C1=NC(=O)C(=Cc2cn(-c3ccccc3)nc2-c2ccccc2)S1 — inhibition zone (microbial growth; well diffusion; 100000 µg/mL): 22 mm
O=C(O)CN1C(=O)/C(=C/c2ccc(-c3ccc(N(c4ccccc4)c4ccccc4)cc3)c3ccccc23)NC1=S — MBC (microbial killing; broth dilution; ATCC6633): > 1000 µg/mL
Cc1c(NC(=O)CC2=NC(=O)CS2)c(=O)n(-c2ccccc2)n1C — inhibition zone (microbial growth; well diffusion; 100000 µg/mL): 26 mm
O=C(O)CN1C(=O)/C(=C/c2ccc(-c3ccc(N(c4ccccc4)c4ccccc4)cc3)cc2)NC1=S — MBC (microbial killing; broth dilution; ATCC6633): 3.9 µg/mL (≈ 7.71 µM)
O=C(O)c1cn(C2CC2)c2cc(N3CCNCC3)c(F)cc2c1=O — inhibition zone (microbial growth; 6633; 1000 µg/mL): 29 mm
CN(/N=C/c1cn(-c2ccc(C(=O)O)cc2)nc1-c1cccc(F)c1)c1ccccc1 — MIC (microbial growth; ATCC6623): 12.5 µg/mL (≈ 30.2 µM)
CC[C@H]1OC(=O)[C@H](C)[C@@H](O[C@H]2C[C@@](C)(OC)[C@@H](O)[C@H](C)O2)[C@H](C)[C@@H](O[C@@H]2O[C@H](C)C[C@H](N(C)C)[C@H]2O)[C@](C)(O)C[C@@H](C)/C(=N\OCOCCOC)[C@H](C)[C@@H](O)[C@]1(C)O — inhibition zone (microbial growth; disc diffusion; ATCC6633; 20000 µg/mL; 24 h): 23 mm
CCOC(=O)c1c(N)csc1-c1cn(-c2ccccc2)nc1-c1ccccc1 — inhibition zone (microbial growth; well diffusion; 100000 µg/mL): 23 mm
O=C(O)CN1C(=O)/C(=C/c2ccc(-c3ccc(N(c4ccccc4)c4ccccc4)cc3)cc2)SC1=S — MBC (microbial killing; broth dilution; ATCC6633): 1.95 µg/mL (≈ 3.73 µM)
N#CC(=Cc1cn(-c2ccccc2)nc1-c1ccccc1)C1=NC(=O)CS1 — MBC (microbial killing; broth dilution): 0.25 µg/mL (≈ 0.675 µM)
O=C(N[C@H](CO)[C@H](O)c1ccc([N+](=O)[O-])cc1)C(Cl)Cl — inhibition zone (microbial growth; disc diffusion; 50 µg/disc): 21 mm
